Measured values from ChEMBL document CHEMBL1208742, “Synthesis and evaluation of beta-carboline derivatives as inhibitors of human immunodeficiency virus” (Bioorg Med Chem Lett, 2010).
Activity calls are given as the source filed them. No cut-off for these calls is given here.

Key:
[1] = system: Human immunodeficiency virus 1; experiment: Antiviral activity against HIV1 NL4.3 infected in human CEM-GFP cells assessed as inhibition p24 antigen production at non cytotoxic concentration after 8 days by ELISA; assay type: functional
Summary of the method: (§1)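 CEM-GFP T cells carry a stably integrated LTR-driven GFP gene that is trans-activated by Tat on infection. Cells were infected with HIV-1 NL4.3 at MOI 0.05 and incubated with compound for up to 8 days post infection. Viral p24 was read by ELISA. Line 2 was tested at each compound's non-cytotoxic concentration. IC50 is 50% protection from virus, n = 3.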

[2] = Cytotoxicity against human CEM cells expressing green fluorescent protein assessed as oncytotoxic concentration by MTT assay; assay type: cell-based, CCRF-CEM; conditions: read-out: Activity
Summary of the method: (§2)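 MTT cell viability assay in CEM-GFP cells. CC50 is the concentration reducing proliferation by 50%, n = 3. The non-cytotoxic concentration was chosen from these MTT results for the antiviral testing.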

[3] = system: Human immunodeficiency virus 1; experiment: Antiviral activity against HIV1 NL4.3 infected in human CEM-GFP cells assessed as inhibition p24 antigen production after 8 days by ELISA; assay type: functional, organism-based; conditions: Human immunodeficiency virus 1, NL4.3, CEM-GFP, 192 h; summary of the method: as §1
[4] = Therapeutic index, ratio of CC50 for human CEM cells expressing green fluorescent protein to IC50 for HIV1 NL4.3; assay type: cell-based, CCRF-CEM; conditions: read-out: TI
Summary of the method: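 Therapeutic index is CC50 (MTT proliferation in CEM-GFP cells, n = 3) divided by IC50 (p24 ELISA protection of HIV-1 NL4.3-infected CEM-GFP cells, n = 3).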

[5] = Cytotoxicity against human CEM cells expressing green fluorescent protein by MTT assay; assay type: cell-based, CCRF-CEM; summary of the method: as §2

Compound	MNTC [2] [µM]	inhibition [1]	also measured
CCCCC1(C(=O)OC)Cc2c([nH]c3ccccc23)C(C)=N1 (centres undefined)	8.39	–	inhibition (INH) [1]: 12.17%
COC(=O)C1Cc2c([nH]c3ccccc23)C(C)=N1 (centres undefined)	18.6	–	inhibition (INH) [1]: 17.26%
CC1=NC(C(=O)O)Cc2c1[nH]c1ccccc21 (centres undefined)	17.5	–	inhibition (INH) [1]: 16.48%
COC(=O)c1cc2c([nH]c3ccccc32)c(C=O)n1	9.83	–	IC50 [3]: 2.9 µM; selectivity ratio [4]: 7; CC50 [5]: 20.3 µM
Cc1nc(C(=O)N2CCSCC2)cc2c3ccccc3n(Cc3ccccc3)c12	6.22	inactive	–
CCCCn1c2ccccc2c2cc(C(=O)N3CCSCC3)nc(C)c21	1.36	inactive	–
CCCCn1c2c(c3ccccc31)CC(CCCC)(C(=O)OC)N=C2C (centres undefined)	14.1	inactive	–
C#CCn1c2ccccc2c2cc(C(=O)N3CCSCC3)nc(C)c21	21.5	inactive	–
CCn1c2ccccc2c2cc(C(=O)OC)nc(C)c21	3.73	inactive	–
COC(=O)c1cc2c([nH]c3ccccc32)c(C)n1	4.17	–	inhibition (INH) [1]: 21.3%
Cc1nc(C(=O)N2CCOCC2)cc2c1[nH]c1ccccc12	27.1	inactive	–
COC(=O)c1cc2c3ccccc3n3c(=O)ccc(n1)c23	3.59	inactive	–
CC(C)=CCn1c2ccccc2c2cc(C(=O)N3CCSCC3)nc(C)c21	19.8	inactive	–
Cc1nc(C(=O)N2CCCCC2)cc2c1[nH]c1ccccc12	1.71	inactive	–
COC(=O)c1cc2c3ccccc3n(C)c2c(C)n1	19.7	inactive	–
Cc1cn([C@H]2C[C@H](N=[N+]=[N-])[C@@H](CO)O2)c(=O)[nH]c1=O [ZIDOVUDINE]	–	–	IC50 [3]: 1.04 µM; CC50 [5]: 23 µM
Cc1nc(C(=O)N2CCSCC2)cc2c1[nH]c1ccccc12	1.61	–	inhibition (INH) [1]: 16.9%
CCCn1c2ccccc2c2cc(C(=O)OC)nc(C)c21	3.54	inactive	–
Cc1nc(C(=O)N2CCSCC2)cc2c3ccccc3n(Cc3ccc(F)cc3)c12	23.8	inactive	–
CCCCn1c2ccccc2c2cc(C(=O)OC)nc(C)c21	1.69	inactive	–
COC(=O)c1cc2c3ccccc3n(Cc3ccccc3)c2c(C)n1	15.1	inactive	–
